High-throughput results as filed in PubChem BioAssay.
ANO1 activ: activates or potentiates the mouse TMEM16A chloride channel; Q8BHY3; HEK293 TMEM16A/YFP-H148Q/I152L, iodide quench fluorescence; stronger effect = lower value; B-score at 10 µM; 340,000 compounds, 0.3% hits; AID 623877;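 active = fluorescence-ratio B-score plate-corrected deviation score at least 3 library SD below zero, with starting fluorescence score within 5 deviations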;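 note: channel opened by trigger with iodide after compound preincubation; score built on the fluorescence ratio of max minus min over baseline; more negative score means more quench and so TMEM16A activation or potentiation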
MT1-MMP act inh: MT1-MMP (human) activation inhibition; 360,000 compounds, 0.061% hits; HT1080 RFP-PRO-GFP cells, GFP/RFP ratio fluorescence, overnight; percent of plate control window, DMSO zero; GFP/RFP ratio change, % at 20 µM; P50281;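 active = GFP/RFP ratio change of at least 30% with cell ATP level not reduced by more than half and red fluorescence within 50% of control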
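Assay system: HT1080 cells carrying an RFP-PRO-GFP reporter | Dosing: Single dose of 20 µM compound, 1% DMSO final | Incubation: Cells overnight before dosing, compound overnight, 37 °C, 5% CO2 | Evaluation: GFP/RFP fluorescence ratio | Control set: DMSO and RFP-L50D-GFP cell wells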
DAGLB inh: blocks human DAGLB lipase activity; inhibition, % at 5.17 µM; 340,000 compounds, 0.059% hits; Q8NCG7; HEK293T DAGLB membrane lysate, EnzChek fluorogenic substrate; in the data active = inhibition above about 34%
ANO1 block: blocks the mouse calcium-activated chloride channel TMEM16A. Q8BHY3. HEK293 TMEM16A/YFP iodide influx fluorescence, ionomycin. normalized B-score (activity score, 25-100; higher = stronger inhibition) at 10 µM. 310,000 compounds, 1.2% hits;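 active = ratio plate-corrected score three or more library SD toward inhibition, starting fluorescence score within five deviations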;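 note: score derived from kinetic fluorescence span divided by baseline fluorescence per well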
Each line names hits and unclear results; the compound was inactive in the other large screens. Compounds with a hit are over-represented: about 1.3% of the library has one in this group of screens.

COCc1cn(CC(=O)c2sc(NC(=O)C(C)(C)C)nc2C)nn1	none (no result: ANO1 activ, DAGLB inh, ANO1 block)
CC(C)C(=O)N1CCN(c2ccc(NC(=O)c3ccc4c(c3)OCCO4)cc2Cl)CC1	ANO1 block 100
COc1ccc(-c2oc(NC(=O)CCl)c(C#N)c2-c2ccc(OC)cc2)cc1	ANO1 block 100
COCCn1c(-c2ccccc2)csc1=Nc1cccnc1	ANO1 block 25 (no result: DAGLB inh)
C[C@@H]1CN([C@@H](C)CO)C(=O)c2cc(-c3cccnc3)cnc2O[C@H]1CN(C)C(=O)c1cccc(F)c1	none (no result: ANO1 activ, ANO1 block)
O=C(CCS(=O)(=O)c1ccccc1)Nc1nc(-c2cccs2)cs1	ANO1 activ -7.9
Cc1ccc(S(=O)(=O)N2[C@@H](c3cccc(Cl)c3)C(C(=O)O)=CC[C@H]2c2cccc(C)c2)cc1	ANO1 block 25
Cn1c(=O)n(C)c2cc(NS(=O)(=O)c3ccc(C(C)(C)C)cc3)ccc21	ANO1 block 25
CC(C)CSC1=NSC2=NC(=O)/C(=C\c3ccccc3)C(=N)N12	ANO1 block 25
CCNc1c([N+](=O)[O-])ncn1C	none
CCc1nn(CC(=O)NCCCN2CCc3ccccc3C2)c(=O)c2cc3sccc3n12	ANO1 block 100
Cc1ccc(CN2CCC(CNC(=O)c3ccc(NC(=O)C4=CSCCO4)cc3)CC2)cc1	ANO1 activ -27
C=CC[n+]1c(-c2ccc(OC)cc2)csc1NNC(=O)Nc1ccccc1	ANO1 block 100
CCOC(=O)C1=C(C)N=c2s/c(=C/c3ccc(OCC(=O)O)cc3)c(=O)n2C1c1ccc(SC)cc1 (stereo not given)	none
COc1ccc(CCNC(=O)CN2C(=O)NC(c3ccccc3)(c3ccccc3)C2=O)cc1	none (no result: ANO1 block)
Cc1ccc(C(O)c2ncc(-c3ccc(Cl)cc3)[nH]2)cc1 (stereo not given)	none (no result: ANO1 activ, DAGLB inh, ANO1 block)
CC(C)Cn1c(N)c(C(=O)COC(=O)CCNS(=O)(=O)c2ccccc2)c(=O)n(C)c1=O	ANO1 block 25
COc1ccccc1NC(=O)CN1C(=O)NC2(CCCc3ccccc32)C1=O (stereo not given)	none (no result: ANO1 block)
N#CC1=C(N)NC(SCc2ccc(Br)cc2)=C(C#N)C12CCCCC2	ANO1 block 100
O=S(=O)(NCC1(N2CCOCC2)CCCCC1)c1ccc(Cl)cc1C(F)(F)F	ANO1 activ -18
Cc1cc(S(=O)(=O)c2ccc(Cl)cc2)nc(S(=O)(=O)c2ccc(Cl)cc2)c1C#N	none (no result: ANO1 activ, ANO1 block)
O=S(=O)(NCCSCc1ccc(Cl)cc1Cl)c1ccc2c(c1)OCCO2	none
CC(C)CC(=O)/C(=C\c1ccc(Cl)cc1Cl)n1cncn1	ANO1 activ -7.1 (no result: ANO1 block)
CCc1cc(C(=O)N2CCCC(C(=O)c3cccc4ccccc34)C2)n(C)n1 (stereo not given)	ANO1 block 25
CC1CC(C)(C)N(C(=O)CN2C(=O)c3ccccc3C2=O)c2ccccc21 (stereo not given)	ANO1 activ -6.2
O=C(NC(Nc1nc2ccc([N+](=O)[O-])cc2s1)(C(F)(F)F)C(F)(F)F)c1cccnc1	ANO1 block 100
Cc1ccc(CSC2=NCCN2C(=O)c2ccc([N+](=O)[O-])cc2)cc1	none
CC1=CC(C)(C)NC(=S)N1c1ccc(N(C)C)cc1	none (no result: ANO1 block)
Cc1ccc(CN2C(=O)C(C)Sc3ccc(C#N)cc32)cc1 (stereo not given)	none (no result: ANO1 activ, DAGLB inh, ANO1 block)
CCCCC[C@H](O)/C=C/[C@H]1[C@H](O)CC(=O)[C@@H]1CCCCCCC(=O)O	none (no result: ANO1 activ, MT1-MMP act inh, DAGLB inh)
COc1cccc(C2=NOC(C(=O)NC(C)C)C2)c1 (stereo not given)	ANO1 block 25
CC(C1CC1)N(Cc1ccccc1)C(=S)Nc1cccc(C(F)(F)F)c1 (stereo not given)	ANO1 block 100
O=C1CCN(Cc2ccccc2)C=C1c1ccc(Br)cc1	none (no result: ANO1 block)
CC(C)OC(=O)c1ccc(Cn2nnc3ccccc3c2=O)cc1	ANO1 block 100
CCSc1nnc(NC(=O)C(CC)(C(F)(F)F)C(F)(F)F)s1	ANO1 block 100
CC1NS(=O)(=O)c2cc([N+](=O)[O-])ccc21 (stereo not given)	none (no result: ANO1 activ, DAGLB inh, ANO1 block)
COc1ccccc1OCCSc1nc2ccc([N+](=O)[O-])cc2s1	ANO1 block 100
Cc1ccc(/C=C/S(=O)(=O)NCCC(=O)NCc2ccccc2F)cc1	none (no result: ANO1 block)
COC(=O)[C@@]12C[C@@H](CC(=O)N3CCC(c4ccccc4)CC3)C(=O)N(Cc3cccc4ccccc34)C1=CCC(C)(C)C2	none (no result: ANO1 activ, DAGLB inh, ANO1 block)
CCCCNS(=O)(=O)c1cccc(NC(=O)[C@@H]2O[C@H](CO)[C@H](O)[C@H](O)[C@H]2O)c1	none (no result: ANO1 activ, DAGLB inh, ANO1 block)
CCc1nc(NCCCn2ccnc2)c2oc3ccccc3c2n1	ANO1 activ -26
COc1cc(OC)cc(C(=O)Nc2ccccc2C(=O)NC2CC2)c1	none (no result: ANO1 block)
CCCCCCC(C)n1cc(C(C)=O)c(=O)[nH]c1=O (stereo not given)	ANO1 block 100
Cc1cccc(OCC(=O)Nc2ccc3c(c2)nc(CCN2CCN(c4ccccn4)CC2)n3C)c1	ANO1 block 100
CCc1ccc(-c2cc(C)no2)cc1S(=O)(=O)NCCc1ccc(OC)c(OC)c1	ANO1 block 100
O=C(CN1CCN(S(=O)(=O)c2ccccc2)CC1)NC(=O)NCc1ccccc1	ANO1 activ -11
N/C(=N\OS(=O)(=O)c1ccc2ccccc2c1)c1ccncc1	none
Cc1cc2nc(-c3ccc(F)cc3)c(Cc3cccc(Cl)c3)n2c(C)c1Br	none (no result: ANO1 activ, DAGLB inh, ANO1 block)
COc1ccc(CC(=O)OCC(=O)N2N=C(c3ccccc3)CC2c2ccc(OC)cc2)cc1 (stereo not given)	none
CC(C)Cc1nnc(NC(=O)C2CCCN(C(=O)c3ccc(Cl)cc3)C2)s1 (stereo not given)	none (no result: ANO1 activ, ANO1 block)
COC(=O)c1ccc(-n2c(C)ccc2-c2ccccc2)cc1	none
Cc1ccc(C)c(N2CCN(C(=O)CCc3nc(-c4ccc(F)cc4)no3)CC2)c1	none (no result: ANO1 activ, ANO1 block)
N/C(=N\OS(=O)(=O)c1ccc2ccccc2c1)c1ccccn1	ANO1 activ -26 (no result: ANO1 block)
COc1ccc(OCCCC(=O)N2CCCc3ccccc32)cc1	ANO1 activ -6.4
Cc1cc(NC(=O)COC(=O)c2ccc(OC(F)(F)F)cc2)no1	none (no result: ANO1 block)
CC1=C(C(=O)N(C)C)CC(CC(=O)NCc2ccco2)C(=O)N1Cc1ccccc1 (stereo not given)	none (no result: ANO1 activ, ANO1 block)
O=S(=O)(Nc1nc2ccccc2nc1Nc1cccc(S(=O)(=O)N2CCCCC2)c1)c1ccccc1	ANO1 block 100
O=C(NNC(=S)Nc1cccc2ccccc12)c1cccc(Br)c1	ANO1 block 25
CC(C)N1C(=O)S/C(=C/c2ccc(Sc3nc4ccccc4[nH]3)o2)C1=O	ANO1 block 100
CCCS(=O)(=O)NC(=O)C1(C)CCN(C(=O)c2cccc(OC(F)(F)F)c2)C1 (stereo not given)	none (no result: ANO1 activ, DAGLB inh, ANO1 block)
c1ccc(-c2csc(=Nc3cccnc3)n2CC2CCCO2)cc1 (stereo not given)	none
CCCCCCCCN1C(=O)[C@H](CC(=O)NCCCOCCCC)C[C@@]2(C(=O)OCC)CCCC=C12	none (no result: ANO1 activ, DAGLB inh, ANO1 block)
COc1ccccc1C(c1nnnn1C1CCCC1)N1CCN2CCCC2C1 (stereo not given)	ANO1 activ -12
